Measurements from ChEMBL document CHEMBL3217692, “Synthesis and cytotoxicity evaluation of novel pyrido[3,4-d]pyrimidine derivatives as potential anticancer agents” (2012).

What was measured:
Format in all cases: functional
SF-539 = assay: Cytotoxicity against human SF539 cells assessed as cell growth at 10 uM after 48 hrs by sulforhodamine B assay relative to control; settings: SF-539, 48 h, read-out: Activity
Procedure, shortened: (§1)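 Adherent cells were grown in RPMI 1640 with 5% FBS and 2 mM L-glutamine, seeded at 5000–40 000 cells/well by doubling time, and held 24 h at 37 °C, 5% CO2 before drug. Time-zero plates were TCA-fixed. Compound in DMSO, single dose 10 μM, 48 h. Cells were fixed with cold TCA (final 10%, 60 min, 4 °C) and stained with 0.4% SRB. Bound dye was dissolved in 10 mM Tris base and read at 515 nm. Percent growth was derived from time-zero, control and treated absorbances.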

SF-295 = assay: Cytotoxicity against human SF295 cells assessed as cell growth at 10 uM after 48 hrs by sulforhodamine B assay relative to control; settings: SF-295, 48 h, read-out: Activity; procedure, shortened: as §1
NCI-H23 = assay: Cytotoxicity against human NCI-H23 cells assessed as cell growth at 10 uM after 48 hrs by sulforhodamine B assay relative to control; settings: NCI-H23, 48 h, read-out: Activity; procedure, shortened: as §1
NCI-H522 = assay: Cytotoxicity against human NCI-H522 cells assessed as cell growth at 10 uM after 48 hrs by sulforhodamine B assay relative to control; settings: NCI-H522, 48 h, read-out: Activity; procedure, shortened: as §1
MDA-MB-435 = assay: Cytotoxicity against human MDA-MB-435 cells assessed as cell growth at 10 uM after 48 hrs by sulforhodamine B assay relative to control; settings: MDA-MB-435, 48 h, read-out: Activity; procedure, shortened: as §1
[1] = Cytotoxicity against human OVCAR4 cells assessed as cell growth at 10 uM after 48 hrs by sulforhodamine B assay relative to control; settings: OVCAR-4, 48 h, read-out: Activity; procedure, shortened: as §1
NCI-H226 = assay: Cytotoxicity against human NCI-H226 cells assessed as cell growth at 10 uM after 48 hrs by sulforhodamine B assay relative to control; settings: NCI-H226, 48 h, read-out: Activity; procedure, shortened: as §1
SN12C = assay: Cytotoxicity against human SN12C cells assessed as cell growth at 10 uM after 48 hrs by sulforhodamine B assay relative to control; settings: read-out: Activity; procedure, shortened: as §1
[2] = Cytotoxicity against human OVCAR8 cells assessed as cell growth at 10 uM after 48 hrs by sulforhodamine B assay relative to control; settings: OVCAR-8, 48 h, read-out: Activity; procedure, shortened: as §1
[3] = Cytotoxicity against human OVCAR5 cells assessed as cell growth at 10 uM after 48 hrs by sulforhodamine B assay relative to control; settings: OVCAR-5, 48 h, read-out: Activity; procedure, shortened: as §1
M14 = assay: Cytotoxicity against human M14 cells assessed as cell growth at 10 uM after 48 hrs by sulforhodamine B assay relative to control; settings: M14, 48 h, read-out: Activity; procedure, shortened: as §1
SR = assay: Cytotoxicity against human SR cells assessed as cell growth at 10 uM after 48 hrs by sulforhodamine B assay relative to control; settings: read-out: Activity
Procedure, shortened: (§2)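 Suspension lines were cultured in RPMI 1640 with 5% FBS and 2 mM L-glutamine, plated at 5000–40 000 cells/well and preincubated 24 h (37 °C, 5% CO2). Compound in DMSO was given at a single 10 μM dose for 48 h. Settled cells were fixed with 80% TCA (final 16%), then stained with SRB and read at 515 nm. Growth percentage was taken relative to time-zero and untreated control absorbances.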

PC-3 = assay: Cytotoxicity against human PC3 cells assessed as cell growth at 10 uM after 48 hrs by sulforhodamine B assay relative to control; settings: PC-3, 48 h, read-out: Activity; procedure, shortened: as §1
HCT-116 = assay: Cytotoxicity against human HCT116 cells assessed as cell growth at 10 uM after 48 hrs by sulforhodamine B assay relative to control; settings: HCT-116, 48 h, read-out: Activity; procedure, shortened: as §1
MDA-MB-231 = assay: Cytotoxicity against human MDA-MB-231 cells assessed as cell growth at 10 uM after 48 hrs by sulforhodamine B assay relative to control; settings: MDA-MB-231, 48 h, read-out: Activity; procedure, shortened: as §1
LOX IMVI = assay: Cytotoxicity against human LOXIMVI cells assessed as cell growth at 10 uM after 48 hrs by sulforhodamine B assay relative to control; settings: read-out: Activity; procedure, shortened: as §1
SK-OV-3 = assay: Cytotoxicity against human SKOV3 cells assessed as cell growth at 10 uM after 48 hrs by sulforhodamine B assay relative to control; settings: SK-OV-3, 48 h, read-out: Activity; procedure, shortened: as §1
SK-MEL-5 = assay: Cytotoxicity against human SK-MEL-5 cells assessed as cell growth at 10 uM after 48 hrs by sulforhodamine B assay relative to control; settings: SK-MEL-5, 48 h, read-out: Activity; procedure, shortened: as §1
CAKI-1 = assay: Cytotoxicity against human CAKI-1 cells assessed as cell growth at 10 uM after 48 hrs by sulforhodamine B assay relative to control; settings: CAKI-1, 48 h, read-out: Activity; procedure, shortened: as §1
K562 = assay: Cytotoxicity against human K562 cells assessed as cell growth at 10 uM after 48 hrs by sulforhodamine B assay relative to control; settings: K562, 48 h, read-out: Activity; procedure, shortened: as §2
NCI-H460 = assay: Cytotoxicity against human NCI-H460 cells assessed as cell growth at 10 uM after 48 hrs by sulforhodamine B assay relative to control; settings: NCI-H460, 48 h, read-out: Activity; procedure, shortened: as §1
NCI-H322M = assay: Cytotoxicity against human NCI-H322M cells assessed as cell growth at 10 uM after 48 hrs by sulforhodamine B assay relative to control; settings: read-out: Activity; procedure, shortened: as §1
TK-10 = assay: Cytotoxicity against human TK10 cells assessed as cell growth at 10 uM after 48 hrs by sulforhodamine B assay relative to control; settings: TK-10, 48 h, read-out: Activity
Procedure, shortened: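 NCI-60 single-dose screen. Cells were grown in RPMI 1640 with 5% FBS and 2 mM L-glutamine, seeded at 5000–40 000 cells/well according to doubling time, and pre-incubated 24 h at 37 °C, 5% CO2. Time-zero plates were TCA-fixed at dosing. Compound in DMSO was given at 10 μM for 48 h. Cells were then fixed in cold TCA, stained with 0.4% SRB, solubilised in 10 mM Tris base and read at 515 nm. Growth % was calculated from time-zero, control and treated absorbances.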

ACHN = assay: Cytotoxicity against human ACHN cells assessed as cell growth at 10 uM after 48 hrs by sulforhodamine B assay relative to control; settings: read-out: Activity; procedure, shortened: as §1
MCF7 = assay: Cytotoxicity against human MCF7 cells assessed as cell growth at 10 uM after 48 hrs by sulforhodamine B assay relative to control; settings: MCF7, 48 h, read-out: Activity; procedure, shortened: as §1
MDA-MB-468 = assay: Cytotoxicity against human MDA-MB-468 cells assessed as cell growth at 10 uM after 48 hrs by sulforhodamine B assay relative to control; settings: MDA-MB-468, 48 h, read-out: Activity; procedure, shortened: as §1
[4] = Cytotoxicity against human Hs 578T cells assessed as cell growth at 10 uM after 48 hrs by sulforhodamine B assay relative to control; settings: read-out: Activity; procedure, shortened: as §1
RPMI-8226 = assay: Cytotoxicity against human RPMI8226 cells assessed as cell growth at 10 uM after 48 hrs by sulforhodamine B assay relative to control; settings: RPMI-8226, 48 h, read-out: Activity; procedure, shortened: as §2

COc1nccc2c(-c3cccc(F)c3)nc(N)nc12
growth at 10 µM (SF-539): 97.2% | growth at 10 µM (SF-295): 97.5% | growth at 10 µM (NCI-H23): 104% | growth at 10 µM (NCI-H522): 78.6% | growth at 10 µM (MDA-MB-435): 118% | growth at 10 µM [1]: 97.6% | growth at 10 µM (NCI-H226): 98.2% | growth at 10 µM (SN12C): 115% | growth at 10 µM [2]: 85.6% | growth at 10 µM [3]: 96% | growth at 10 µM (M14): 118% | growth at 10 µM (SR): 111% | growth at 10 µM (PC-3): 93% | growth at 10 µM (HCT-116): 104% | growth at 10 µM (MDA-MB-231): 107% | growth at 10 µM (LOX IMVI): 101% | growth at 10 µM (SK-OV-3): 105% | growth at 10 µM (SK-MEL-5): 108% | growth at 10 µM (CAKI-1): 104% | growth at 10 µM (K562): 95.2% | growth at 10 µM (NCI-H460): 112% | growth at 10 µM (NCI-H322M): 112% | growth at 10 µM (TK-10): 101% | growth at 10 µM (ACHN): 99.7% | growth at 10 µM (MCF7): 39.2% | growth at 10 µM (MDA-MB-468): 28.6% | growth at 10 µM [4]: 103% | growth at 10 µM (RPMI-8226): 107%
